Source: ChEMBL document CHEMBL1687852, “Steroids with aromatic A-rings from the Hainan soft coral Dendronephthya studeri Ridley” (J Nat Prod, 2011)
Activity calls are given as the source filed them. The rule behind the calls is not given here.

Experiments:
Type in all cases: functional, cell-based
Bel-7402 [1] = assay: Cytotoxicity against human Bel7402 at 20 ug/ml by MTT assay
Outline: (§1)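 Growth of the tumour cell lines was tested with compound at concentrations up to 20 μg/mL. The lines were human lung adenocarcinoma A549, BEL-7402, human promyelocytic leukaemia HL-60 and murine lymphocytic leukaemia P388.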

P388 = assay: Cytotoxicity against mouse P388 at 20 ug/ml by MTT assay; outline: as §1
HL-60 = assay: Cytotoxicity against human HL60 at 20 ug/ml by MTT assay; outline: as §1
A549 = assay: Cytotoxicity against human A549 at 20 ug/ml by SRB assay; outline: as §1
Bel-7402 [2] = assay: Cytotoxicity against human Bel7402 by MTT assay

Compound | Activity (Bel-7402 [1]) | Activity (P388) | Activity (HL-60) | Activity (A549) | Activity (Bel-7402 [2])
CC1CC1/C=C/[C@@H](C)[C@H]1CC[C@H]2[C@@H]3CCc4cc(O)ccc4[C@H]3CC[C@]12C (stereo partly specified) | inactive | inactive | inactive | inactive | 
C=C(CC[C@@H](C)[C@H]1CC[C@H]2[C@@H]3CCC4=CC(=O)C=C[C@]4(C)[C@H]3CC[C@]12C)C(C)C | inactive | inactive | inactive | inactive | 
CC(C)/C=C/[C@@H](C)[C@H]1CC[C@H]2[C@@H]3CCC4=CC(=O)C=C[C@]4(C)[C@H]3CC[C@]12C | inactive | inactive | inactive | inactive | 
C=C(CC[C@@H](C)[C@H]1CC[C@H]2[C@@H]3CCc4cc(O)ccc4[C@H]3CC[C@]12C)C(C)C | inactive | inactive | inactive | inactive | 
CC(C)[C@H](C)/C=C/[C@@H](C)[C@H]1CC[C@H]2[C@@H]3CCc4cc(O)ccc4[C@H]3CC[C@]12C | inactive | inactive | inactive | inactive | 
COC(=O)[C@H](CCCC(C)C)[C@H]1CC[C@H]2[C@@H]3CC[C@H]4CC(=O)C=C[C@]4(C)[C@H]3CC[C@]12C |  |  |  |  | Active
CC(C)CCC[C@@H](C)[C@H]1CC[C@H]2[C@@H]3CCc4cc(O)ccc4[C@H]3CC[C@]12C | inactive | inactive | inactive | inactive | 
CC(C)/C=C/[C@@H](C)[C@H]1CC[C@H]2[C@@H]3CCc4cc(O)ccc4[C@H]3CC[C@]12C | inactive | inactive | inactive | inactive | 
CC(C)C/C=C/[C@@H](C)[C@H]1CC[C@H]2[C@@H]3CCc4cc(O)ccc4[C@H]3CC[C@]12C | inactive | inactive | inactive | inactive | 
CC(C)C/C=C/[C@@H](C)[C@H]1CC[C@H]2[C@@H]3CCC4=CC(=O)C=C[C@]4(C)[C@H]3CC[C@]12C | inactive | inactive | inactive | inactive | 
CC(C)[C@@H](C)/C=C/[C@@H](C)[C@H]1CC[C@H]2[C@@H]3CCc4cc(O)ccc4[C@H]3CC[C@]12C | inactive | inactive | inactive | inactive | 
